In publication PMC11437748 (Computational and Structural Biotechnology Journal, 2024):
Bridges are numbered along the chain shown (N, C = ends). Where no end group is shown, it is not given here.

Legend:
[1] = test system: three tested E. coli strains; assay: NPN assay, outer membrane permeabilisation; assay type: cell-based, Escherichia coli; details: 1 × MIC, 2 × MIC, 4 × MIC; 37 °C, 2 h
Outline: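 Log-phase E. coli pelleted at 3000g for 10 min and washed three times in 5 mM HEPES pH 7.2 with 5 mM glucose. Resuspended at 1×10^7 CFU/ml with NPN and test compound at 1×, 2× or 4× MIC. Incubated at 37 °C for 2 h, then fluorescence read at […]. Melittin set 100 % and buffer 0 % permeability. Three independent runs.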

[2] = Secondary structure analysis by CD spectrometry; assay type: physicochemical; details: for α helix (%) NH4AC: 50 µM peptide in 10 mM NH4AC; for α helix (%) NH4AC / α helix (%) TFE: CD 190 to 260 nm, K2D3 estimate; for α helix (%) TFE: 50 µM peptide in 50 % TFE (v/v, in 10 mM NH4AC)
Outline: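 CD spectra of test compound (final 50 µM) in 10 mM ammonium acetate, in 50 % TFE (v/v, in 10 mM ammonium acetate), or with LPS O26:B6 (100 µM) in 10 mM ammonium acetate. Scanned 190–260 nm at 100 nm/min, 1 nm bandwidth, 0.5 nm data pitch. Helix content estimated with K2D3.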

[3] = test system: E. coli 2340; assay: Salt sensitivity assay; assay type: cell-based, Escherichia coli; details: three independent repeats
Outline: (§1)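 MIC/MBC measured in MHB supplemented with salts, including 150 mM NaCl, 2 mM CaCl₂ or 1 mM MgCl₂. Gram-negative cultures subcultured to OD550 0.4, then diluted to 5×10^5 cfu/ml. Test compound 1–128 μM, 37 °C, 18 h, growth at 550 nm. MBC: wells spotted on agar for 18 h at 37 °C; lowest concentration with no colonies. Three independent repeats.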

[4] = test system: tested E. coli strains; assay: ONPG assay, inner membrane permeabilisation; assay type: cell-based, Escherichia coli; details: E. coli 8739
Outline: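 E. coli grown in LB with 2 % lactose to log phase, then pelleted. Incubated with test compound while absorbance at 460 nm was monitored continuously at 37 °C. Untreated cells, melittin and solvent-only groups included. Three independent runs, three replicates each.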

[5] = test system: E. coli 2340; assay: In vivo antibacterial study, G. mellonella larvae model; design: species or system Galleria mellonella; details: five days; 10, 20, 40 mg/kg; ten larvae per group
Outline: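 Galleria mellonella larvae injected in the last right proleg with E. coli suspension (1×10^7 CFU/ml). Test compound given 1 h later at 10, 20 or 40 mg/kg. Larvae kept at 37 °C for five days, survival scored daily, ten larvae per group. Rifampin 20 mg/kg was the positive control and sterile PBS the negative control. Three independent experiments.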

[6] = test system: E. coli 13846; assay: Salt sensitivity assay; assay type: cell-based, Escherichia coli; details: three independent repeats
Outline: as §1

[7] = test system: E. coli 8739, E. coli 13846, and E. coli 2340; assay: Time-killing kinetic assay; assay type: cell-based, Escherichia coli
Outline: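 E. coli at 10^6 CFU/ml mixed with test compound at 1×, 2× or 4× MIC. 10 µl aliquots taken into PBS at 0, 5, 10, 20, 30, 60, 90, 120 and 180 min and plated on agar. Colonies counted after 24 h incubation. Three independent sessions, three replicates each.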

[8] = test system: E. coli plasmid DNA (pBR322); assay: DNA binding assay; design: species or system Escherichia coli; details: 100 ng plasmid DNA, 37 °C, 1 h, agarose gel electrophoresis
Outline: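 Gel retardation: test compound (final 1–32 μM) incubated with 100 ng E. coli plasmid DNA at 37 °C for 1 h. Buffer: 1 mM EDTA, 10 mM Tris-HCl pH 8.0, 5 % glucose, 50 μg/ml BSA, 20 mM KCl. Resolved by agarose gel electrophoresis in 1 × TAE. A known DNA-binding peptide at equal concentrations served as control.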

[9] = test system: tested Gram-positive bacteria; assay: Geometric mean of MICs and TI, Gram-positive bacteria; assay type: cell-based; details: geometric mean of the MICs against tested Gram-positive bacteria
Outline: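 Broth dilution against S. aureus NCTC 10788, MRSA NCTC 12493 and E. faecalis NCTC 12697. Overnight cultures subcultured to OD550 0.23 (about 1×10^8 cfu/ml), then diluted to 5×10^5 cfu/ml. Test compound at 1–128 μM, 37 °C, 18 h, growth read at 550 nm. MIC = lowest concentration with no growth. Three independent runs in triplicate. Geometric mean taken across the MICs.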

[10] = test system: E. coli 8739; assay: Salt sensitivity assay; assay type: cell-based, Escherichia coli; details: three independent repeats
Outline: as §1

## FFPKVAGVAAKVLKKFCTISKKC (disulfide 17-23 (inferred)) [des-Ala^16-[Lys^4]brevinin−1pl]
[1]
  outer membrane permeabilisation of the tested E. coli strains: did not induce significant changes
[2]
  α helix (%) NH4AC: 31.95%
  α helix (%) TFE: 95.28%
[2]; LPS (O26:B6, 100 µM) in 10 mM NH4AC, CD, K2D3 prediction
  α helix content in the presence of LPS: 95.44%
[3]; 4 µM FeCl3 in MHB medium
  MBC: 4 /4
  MIC: 4 /4
[3]; 6 µM NH4Cl in MHB medium
  MBC: 4 /4
  MIC: 4 /4
[3]; 8 µM ZnCl2 in MHB medium
  MBC: 4 /4
  MIC: 4 /4
[3]; 1 mM MgCl2 in MHB medium
  MBC: 8 /8
  MIC: 8 /8
[3]; 2 mM CaCl2 in MHB medium
  MBC: 16 /16
  MIC: 16 /16
[3]; 4.5 mM KCl in MHB medium
  MBC: 2 /2
  MIC: 2 /2
[3]; 150 mM NaCl in MHB medium
  MBC: 4 /4
  MIC: 4 /4
[3]; Control, MHB medium
  MBC: 4 /4
  MIC: 4 /4
[4]
  changes in OD values in the ONPG assay (release of cytoplasmic beta-galactosidase): did not induce obvious changes in OD values
[5]
  survival rate of infected larvae: 90%
[6]; 4 µM FeCl3 in MHB medium
  MBC: 8 /8
  MIC: 8 /8
[6]; 6 µM NH4Cl in MHB medium
  MBC: 8 /8
  MIC: 8 /8
[6]; 8 µM ZnCl2 in MHB medium
  MBC: 8 /8
  MIC: 8 /8
[6]; 1 mM MgCl2 in MHB medium
  MBC: 16 /16
  MIC: 16 /16
[6]; 2 mM CaCl2 in MHB medium
  MBC: 64 /64
  MIC: 64 /64
[6]; 4.5 mM KCl in MHB medium
  MBC: 8 /8
  MIC: 8 /8
[6]; 150 mM NaCl in MHB medium
  MBC: 8
  MIC: 4
[6]; Control, MHB medium
  MBC: 4 /4
  MIC: 4 /4
[7]; 4 × MIC
  bacteria eradication at 4 × MIC: almost immediate bacteria eradication upon contact
[7]; 10^6 CFU/ml, peptide 1 × MIC to 4 × MIC, sampled 0 to 180 min, colony count
  time to eradicate all cells: ≤ 10 min
[7]; at their MICs, three types of E. coli
  time to completely clear the bacteria: ≤ 1 h
[8]
  concentration of complete retardation of plasmid DNA: 16 µM
[9]
  GM G+: 80.63 µM
[10]; 4 µM FeCl3 in MHB medium
  MBC: 2 /2
  MIC: 2 /2
[10]; 6 µM NH4Cl in MHB medium
  MBC: 2 /2
  MIC: 2 /2
[10]; 8 µM ZnCl2 in MHB medium
  MBC: 2 /2
  MIC: 2 /2
[10]; 1 mM MgCl2 in MHB medium
  MBC: 32 /32
  MIC: 32 /32
[10]; 2 mM CaCl2 in MHB medium
  MBC: 8 /8
  MIC: 8 /8
[10]; 4.5 mM KCl in MHB medium
  MBC: 2 /2
  MIC: 2 /2
[10]; 150 mM NaCl in MHB medium
  MBC: 4 /4
  MIC: 4 /4
[10]; Control, MHB medium
  MBC: 2 /2
  MIC: 2 /2

## FFPKVAGVAAKV_KK_FCTISKKC (disulfide) [des-Leu^13, Ala^16-[Lys^4]brevinin−1pl]
[2]
  α helix (%) NH4AC: 34.65%
  α helix (%) TFE: 95.28%
[9]
  GM G+: 256 µM
